Reference: ChEMBL document CHEMBL2429727, “Syntheses, biological evaluation and SAR of ingenol mebutate analogues for treatment of actinic keratosis and non-melanoma skin cancer” (Bioorg Med Chem Lett, 2013)

Assays:
Keratinocyte [1] = assay: Induction of TNFalpha release in human primary epidermal keratinocytes after 6 hrs relative to ingenol mebutate; assay type: functional
Summary of the method: (§1)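 Human adult log-phase primary epidermal keratinocytes subcultured at 10,000 cells/well. Incubated with titrated compound for 6 h at 37 °C in humidified 95% air/5% CO2. Secreted cytokines quantified on 4-spot cytokine plates. EC50 is the concentration giving 50% of the maximum effect of the ingenol mebutate reference. Emax is maximal response relative to that reference.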

Keratinocyte [2] = assay: Induction of IL-8 release in human primary epidermal keratinocytes after 6 hrs by HTRF assay relative to ingenol mebutate; assay type: functional
[3] = Induction of oxidative burst in polymorphonuclear leukocytes (unknown origin) isolated from buffy coat at 10 uM after 40 mins by fluorescence assay relative to ingenol mebutate; assay type: functional
Summary of the method: (§2)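 PMN isolated and purified from fresh buffy coats, then incubated 40 min at ambient temperature with titrated compound (top concentration 10 µM) premixed with hydroethidine. Respiratory burst read as fluorescence in relative light units, emission 579 nm, excitation 485 nm. EC50 and Emax are expressed relative to the maximum effect of the ingenol mebutate reference.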

[4] = Induction of oxidative burst in polymorphonuclear leukocytes (unknown origin) isolated from buffy coat after 40 mins by fluorescence assay; assay type: functional, cell-based; summary of the method: as §2
Keratinocyte [5] = assay: Induction of IL-8 release in human primary epidermal keratinocytes after 6 hrs by HTRF assay; assay type: functional, cell-based
Keratinocyte [6] = assay: Induction of TNFalpha release in human primary epidermal keratinocytes after 6 hrs; assay type: functional, cell-based; summary of the method: as §1
[7] = Chemical stability of the compound in aqueous buffer assessed as drug recovery after 16 hrs at pH 7.4 by HPLC analysis; assay type: physicochemical; settings: read-out: Drug recovery
Summary of the method: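 DMSO stock diluted with pre-heated (37 °C) aqueous buffer pH 7.4 to at most 30% v/v organic content, then shaken. Held in the HPLC autosampler at 37 °C, first injected within 5 min, then injected repeatedly over 16 h. Recovery taken from the fall in compound peak area, UV detection normally at 270 nm.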

[8] = Induction of necrosis in human HeLa cells after 30 mins by resazurin assay; assay type: cell-based; settings: read-out: LC50
Summary of the method: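 HeLa cells exposed to increasing ester concentrations up to 400 µM for 30 min at 37 °C. Remaining metabolic activity then read with a resazurin-based dye. LC50 is the concentration causing 50% loss of metabolic activity.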

[9] = target: Protein kinase C delta type (Homo sapiens, UniProt Q05655); assay: Activation of PKCdelta (unknown origin) using phosphatidylserine […]
Summary of the method: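 PKCdelta assayed in vitro by phosphorylation of a PKC peptide substrate, with 0.05 mg/mL phosphatidylserine and no diacylglycerol so stimulation could be seen. Compounds serially diluted at semilogarithmic intervals, twelve points from 10 µM. Reaction started by adding ATP.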

Protein kinase C delta type, sequence (Q05655 whole entry): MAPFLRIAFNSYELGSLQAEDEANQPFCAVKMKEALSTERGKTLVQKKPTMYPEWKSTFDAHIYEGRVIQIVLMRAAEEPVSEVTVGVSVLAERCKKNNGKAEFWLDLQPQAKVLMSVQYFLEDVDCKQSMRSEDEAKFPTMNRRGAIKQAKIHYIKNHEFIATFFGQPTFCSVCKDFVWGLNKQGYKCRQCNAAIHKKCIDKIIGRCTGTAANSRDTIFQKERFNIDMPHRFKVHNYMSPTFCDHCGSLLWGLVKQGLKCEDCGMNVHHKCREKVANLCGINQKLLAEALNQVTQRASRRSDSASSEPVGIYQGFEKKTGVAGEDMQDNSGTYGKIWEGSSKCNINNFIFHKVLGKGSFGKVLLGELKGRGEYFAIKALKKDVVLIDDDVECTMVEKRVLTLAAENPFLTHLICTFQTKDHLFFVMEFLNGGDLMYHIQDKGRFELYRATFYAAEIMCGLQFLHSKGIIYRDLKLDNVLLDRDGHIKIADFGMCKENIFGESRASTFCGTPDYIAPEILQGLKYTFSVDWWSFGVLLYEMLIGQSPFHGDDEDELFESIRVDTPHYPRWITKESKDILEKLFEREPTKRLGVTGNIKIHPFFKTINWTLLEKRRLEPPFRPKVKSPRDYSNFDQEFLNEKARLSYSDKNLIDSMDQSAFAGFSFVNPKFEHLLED

Row | SMILES | Emax (Keratinocyte [1]) [%] | Emax (Keratinocyte [2]) [%] | Emax at 10 µM [3] [%] | EC50 [4] [nM] | EC50 (Keratinocyte [5]) [nM] | EC50 (Keratinocyte [6]) [nM] | remaining at 16 h [7] [%] | CC50 at 0.5 h [8] [nM] | EC50 [9] | EC50 ([9]; read-out: EC50) [nM]
1 | C/C=C/C(=O)O[C@H]1C(C)=C[C@]23C(=O)[C@@H](C=C(CO)[C@@H](O)[C@]12O)[C@H]1[C@@H](C[C@H]3C)C1(C)C | 91 | 93 | 110 | 9.1 | 821 | 802 | 0 |  |  | 
2 | CC1=C[C@]23C(=O)[C@@H](C=C(CO)[C@@H](O)[C@]2(O)[C@H]1OC(=O)C1=CCCCC1)[C@H]1[C@@H](C[C@H]3C)C1(C)C | 42 | 45 | 99 | 6.7 | 10000 | 10000 | 60 |  |  | 
3 | CO/N=C(/C(=O)O[C@H]1C(C)=C[C@]23C(=O)[C@@H](C=C(CO)[C@@H](O)[C@]12O)[C@H]1[C@@H](C[C@H]3C)C1(C)C)c1ccccc1 | 47 | 45 | 117 | 28 | 10000 | 10000 | 55 |  |  | 
4 | C/C=C(/C)C(=O)O[C@H]1C(C)=C[C@@]23C(=O)[C@H]([C@H]4[C@@H](C[C@H]2C)C4(C)C)[C@H]2O[C@@]2(CO)[C@@H](O)[C@]13O | 156 | 119 | 114 | 50 | 320 | 367 |  |  |  | 
5 | C=C(C)C(=O)O[C@H]1C(C)=C[C@]23C(=O)[C@@H](C=C(CO)[C@@H](O)[C@]12O)[C@H]1[C@@H](C[C@H]3C)C1(C)C | 77 | 74 | 114 | 6.1 | 246 | 213 | 20 | 406000 |  | 
6 | C/C=C(/C)C(=O)O[C@H]1C(C)=C[C@]23C(=O)[C@@H](C=C(CO)[C@@H](OC)[C@]12O)[C@H]1[C@@H](C[C@H]3C)C1(C)C | 131 |  | 119 | 281 | 738 | 748 | > 95 |  |  | 
7 | CC1=C[C@]23C(=O)[C@@H](C=C(CO)[C@@H](O)[C@]2(O)[C@H]1OC(=O)C1CCCCC1)[C@H]1[C@@H](C[C@H]3C)C1(C)C | 47 | 43 | 104 | 6 | 10000 | 10000 | 35 | 112000 |  | 
8 | CC1=C[C@]23C(=O)[C@@H](C=C(CO)[C@@H](O)[C@]2(O)[C@H]1O)[C@H]1[C@@H](C[C@H]3C)C1(C)C [INGENOL] |  |  |  | 10000 | 10000 | 10000 | > 95 | > 400000 |  | 
9 | CC1=C[C@]23C(=O)[C@@H](C=C(CO)[C@@H](O)[C@]2(O)[C@H]1OCC(=O)OC(C)(C)C)[C@H]1[C@@H](C[C@H]3C)C1(C)C |  |  | 111 | 3300 | 10000 | 10000 | 95 | 311000 |  | 
10 | C/C=C(/C)C(=O)O[C@H]1C(C)=C[C@@]23C(=O)[C@H]([C@H]4[C@@H](C[C@H]2C)C4(C)C)[C@H](F)C(CO)=C[C@]13O | 67 | 57 |  | 1240 | 1130 | 1210 | > 95 |  | Not Active | 
11 | CC1=C[C@]23C(=O)[C@@H](C=C(CO)[C@@H](O)[C@]2(O)[C@H]1OC(=O)C1CC1)[C@H]1[C@@H](C[C@H]3C)C1(C)C | 81 | 83 | 112 | 26 | 256 | 243 | 30 |  |  | 
12 | CC1=C[C@]23C(=O)[C@@H](C=C(CO)[C@@H](O)[C@]2(O)[C@H]1OC(=O)c1ccccc1)[C@H]1[C@@H](C[C@H]3C)C1(C)C | 60 | 54 | 110 | 6 | 182 | 88 | 30 |  |  | 
13 | CCCCCCCCCC(=O)O[C@H]1C(C)=C[C@]23C(=O)[C@@H](C=C(CO)[C@@H](O)[C@]12O)[C@H]1[C@@H](C[C@H]3C)C1(C)C | 96 | 94 | 137 | 10 | 8 | 11 |  | 117000 |  | 5.3
14 | CC#CC(=O)O[C@H]1C(C)=C[C@]23C(=O)[C@@H](C=C(CO)[C@@H](O)[C@]12O)[C@H]1[C@@H](C[C@H]3C)C1(C)C |  |  | 112 | 17 | 10000 | 10000 | 5 |  |  | 
15 | CC1=C[C@]23C(=O)[C@@H](C=C(CO)[C@@H](O)[C@]2(O)[C@H]1OC(=O)C1CCCC1)[C@H]1[C@@H](C[C@H]3C)C1(C)C | 58 | 54 | 107 | 6.5 | 69 | 65 | 30 |  |  | 
16 | CC(C)=CC(=O)O[C@H]1C(C)=C[C@]23C(=O)[C@@H](C=C(CO)[C@@H](O)[C@]12O)[C@H]1[C@@H](C[C@H]3C)C1(C)C | 82 | 74 | 109 | 4.3 | 86 | 66 | 55 | 283000 |  | 
17 | C/C=C(/C)C(=O)O[C@H]1C(C)=C[C@]23C(=O)[C@@H](C=C(COC)[C@@H](O)[C@]12O)[C@H]1[C@@H](C[C@H]3C)C1(C)C |  |  |  | 10000 | 10000 | 10000 | 77 | 400000 |  | 
18 | CC1=C[C@]23C(=O)[C@@H](C=C(CO)[C@@H](O)[C@@]24OC(=O)CO[C@@H]14)[C@H]1[C@@H](C[C@H]3C)C1(C)C |  |  |  | 10000 | 10000 | 10000 | 25 |  |  | 
19 | CC1=C[C@]23C(=O)[C@@H](C=C(CO)[C@@H](O)[C@]2(O)[C@H]1OC(=O)C(C)C)[C@H]1[C@@H](C[C@H]3C)C1(C)C | 72 | 63 | 104 | 19 | 120 | 112 | 30 |  |  | 
20 | CC1=C[C@]23C(=O)[C@@H](C=C(CO)[C@@H](O)[C@]2(O)[C@H]1OC(=O)C1CCC1)[C@H]1[C@@H](C[C@H]3C)C1(C)C | 60 | 55 | 111 | 10 | 882 | 450 | 10 |  |  | 
21 | CCCC(=O)O[C@H]1C(C)=C[C@]23C(=O)[C@@H](C=C(CO)[C@@H](O)[C@]12O)[C@H]1[C@@H](C[C@H]3C)C1(C)C | 87 | 115 | 88 | 25 | 313 | 318 | 18 |  |  | 
22 | CC1=C[C@]23C(=O)[C@@H](C=C(CO)[C@@H](O)[C@]2(O)[C@H]1OC(=O)C12C[C@@H]4C[C@@H](C[C@H]1C4)C2)[C@H]1[C@@H](C[C@H]3C)C1(C)C | 55 | 65 | 136 | 8.3 | 27 | 36 | 70 | 77000 |  | 
23 | CC1=C[C@]23C(=O)[C@@H](C=C(CO)[C@@H](O)[C@]2(O)[C@H]1OC(=O)/C(C)=C\c1ccc(C)cc1)[C@H]1[C@@H](C[C@H]3C)C1(C)C | 101 | 87 | 126 | 5.9 | 2.1 | 3.1 | 45 | 109000 |  | 
24 | C=C(CC)C(=O)O[C@H]1C(C)=C[C@]23C(=O)[C@@H](C=C(CO)[C@@H](O)[C@]12O)[C@H]1[C@@H](C[C@H]3C)C1(C)C | 101 | 100 | 102 | 5.2 | 21 | 29 | 30 | 129000 |  | 
25 | CC1=C[C@]23C(=O)[C@@H](C=C(CO)[C@@H](O)[C@@]24OC(=O)O[C@@H]14)[C@H]1[C@@H](C[C@H]3C)C1(C)C | 112 | 109 | 124 | 181 | 171 | 253 |  | 400000 |  | 
